The Ki is a measure of affinity in units of concentration, obtained from inhibition or displacement. A low value points to tighter binding. The term Kd denotes a measure of binding affinity in units of concentration. A low value points to a tighter complex.

Results on 15 compounds are retold here after ChEMBL document CHEMBL1126145, “Phenyl-substituted analogues of oxotremorine as muscarinic antagonists” (J Med Chem, 1992).

The species entered for one test is Mus musculus. Description: Antimuscarinic activity on the intact mice.(Dose required to double the dose of oxotremorine inducing a predetermined tremor intensity.). It counts as functional. In short, it runs like this: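 Male Swiss-Webster mice (24-32 g). Antagonist given i.p. at 200 µmol/kg to groups of ≥6 mice; 6 untreated controls. 20 min later, the i.v. oxotremorine ED50 was estimated by the up-and-down method, with intermittent spontaneous (grade 2) tremor as endpoint. Active compounds were tested at two further doses. The dose doubling the oxotremorine ED50 was found by linear regression of ED50 vs antagonist dose (including zero).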

For test [1], the target named is Muscarinic acetylcholine receptor. Nature of the test: Inhibition of [3H]N-methylscopolamine binding to muscarinic acetylcholine receptor of rat cerebral cortex. It counts as tissue-based. Summed up:
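Male Sprague-Dawley rat (200-300 g) cortex homogenized in 50 mM Na-K phosphate pH 7.4, spun 30000g, resuspended at 10 mg wet tissue/mL. Incubated with (-)-[3H]NMS 0.3 nM plus competitor for 30 min at 30 °C; filtration assay. IC50 from one-site nonlinear fit, converted to Ki by Cheng-Prusoff. Three experiments, each in triplicate.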

For test [2] the target is unchanged. Description: Determination of dissociation constant from antimuscarinic activity on isolated guinea pig ileum. It counts as tissue-based, Cavia porcellus.

Some results are limits rather than exact numbers.

In the test filed under Mus musculus, `CC1CCC(=O)N1CC#CCN1CCCC1` (stereo unspecified) had a Tremorolytic dose of 0.4 µM/kg.
Regarding `O=C1CCCN1CC#CCN1CCC(c2ccccc2)C1` (stereo unspecified), the Tremorolytic dose in the test filed under Mus musculus is 122 µM/kg. Further, the Ki in test [1] is 2.4 µM. The Kd in test [2] is 8.1 µM.
`O=C1CCCN1C(C#CCN1CCCC1)c1ccccc1` (stereo unspecified) displayed a Tremorolytic dose in the test listed under Mus musculus of 8.93 µM/kg. This compound also showed a Ki in test [1] of 0.11 µM. In addition, in test [2], the dissociation constant Kd came to 0.2 µM.
In the case of `CC(C#CCN1CCCC1)N1C(=O)CCC1=O` (stereo unspecified), the Tremorolytic dose in the test listed under Mus musculus came out at 1.2 µM/kg.
For `O=C1CC(c2ccccc2)CN1CC#CCN1CCCC1` (stereo unspecified), the Tremorolytic dose in the test listed under Mus musculus was over 200 µM/kg. The compound also returned a Ki in test [1] of 5.77 µM. Also, in test [2], the Kd is 15.22 µM.
In the case of `CC(=O)N(CC#CCN1CCCC1)Cc1ccccc1`, the Tremorolytic dose in the test listed under Mus musculus came out at 154 µM/kg. This compound also displayed a Ki in test [1] of 1.29 µM. In test [2], this compound registered a Kd of 5.89 µM.
In the case of `CN1[C@@H]2CC[C@H]1C[C@@H](OC(=O)C(CO)c1ccccc1)C2` (stereo partly specified) [ATROPINE], the Tremorolytic dose in the test listed under Mus musculus came out at 0.9 µM/kg.
For the compound `CC(C#CCN1CCCC1)N1CCCC1=O` (stereo unspecified), in the test filed under Mus musculus, the Tremorolytic dose is 0.5 µM/kg. This compound also showed a Kd in test [2] of 0.091 µM.
`O=C1CCC(c2ccccc2)N1CC#CCN1CCCC1` (stereo unspecified) yielded a Tremorolytic dose in the test filed under Mus musculus of 55.6 µM/kg. This compound displayed a Ki in test [1] of 0.54 µM. The compound also came in with a Kd in test [2] of 0.85 µM.
For `O=C1CCC(=O)N1C(C#CCN1CCCC1)c1ccccc1` (stereo unspecified) the same measures were 7.29 µM/kg, 0.12 µM and 0.1 µM.
As for `CN(C(=O)C(F)(F)F)C(C#CCN1CCCC1)c1ccccc1` (stereo unspecified), in the test listed under Mus musculus, the Tremorolytic dose stood at 26.5 µM/kg. The same compound had a Ki in test [1] of 0.23 µM. In test [2], the Kd came out at 0.5 µM.
For `CC(=O)N(C)C(C#CCN1CCCC1)c1ccccc1` (stereo unspecified), in that order: 17.4 µM/kg, 0.31 µM and 0.62 µM.
For `CC(=O)N(C)C(C)C#CCN1CCCC1` (stereo unspecified), the Tremorolytic dose in the test filed under Mus musculus was determined as 0.6 µM/kg.
With `O=C1C(c2ccccc2)CCN1CC#CCN1CCCC1` (stereo unspecified), in the test filed under Mus musculus, the Tremorolytic dose is over 200 µM/kg. The compound further displayed a Ki in test [1] of 6.91 µM. This compound also returned a Kd in test [2] of 11.21 µM.
As for `CN(CC#CCN1CCCC1)C(=O)Cc1ccccc1`, the Tremorolytic dose in the test listed under Mus musculus is over 200 µM/kg. In test [1], this compound registered a Ki of 5.2 µM. Moreover, the Kd in test [2] came to 20.5 µM.
